Activity calls are given as the source filed them. The calls are words filed in the database; no cut-off is given here.
What was measured:
[1] = system: Raji; assay: Antiproliferative activity against human Raji cells at 5 uM by MTT assay; type: functional, cell-based; conditions: TDE = time-dependent effect
Method in brief: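 Raji cells, proliferation by MTT; viability followed over treatment time at 5 μM.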

[2] = system: Raji; assay: Antiproliferative activity against human Raji cells after 48 hrs by MTT assay; type: functional, cell-based
Method in brief: (§1)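 Cell proliferation read by MTT in three […] (HL60, Raji, Ramos), all said to over-express BTK. IC50 values were determined for each line.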

[3] = system: Ramos; assay: Induction of apoptosis in human Ramos cells assessed as necrotic cells at 5 uM after 48 hrs by propidium iodide staining-based flow cytometric analysis (reference value: 1.11%); type: functional
[4] = system: Ramos; assay: Induction of apoptosis in human Ramos cells assessed as viable cells at 5 uM after 48 hrs by propidium iodide staining-based flow cytometric analysis (reference value: 96.83%); type: functional; conditions: read-out: Activity
[5] = system: Ramos; assay: Cell cycle arrest in human Ramos cells assessed as accumulation of cells at G2/M phase at 5 uM after 48 hrs by propidium iodide staining-based flow cytometric analysis (reference value: 4.26%); type: functional
Method in brief: (§2)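 Ramos cells incubated 48 h with 5 μM test agent, DMSO as blank control; DNA content by flow cytometry gives the share of cells in each cell-cycle phase.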

[6] = system: Ramos; assay: Cell cycle arrest in human Ramos cells assessed as apoptotic cells at 5 uM after 48 hrs by propidium iodide staining-based flow cytometric analysis (reference value: 5.03%); type: functional
[7] = system: Ramos; assay: Antiproliferative activity against human Ramos cells after 48 hrs by MTT assay; type: functional, cell-based; method in brief: as §1
[8] = system: Ramos; assay: Induction of apoptosis in human Ramos cells assessed as late apoptotic cells at 5 uM after 48 hrs by propidium iodide staining-based flow cytometric analysis (reference value: 0.98%); type: functional
[9] = system: Ramos; assay: Induction of apoptosis in human Ramos cells assessed as early apoptotic cells at 5 uM after 48 hrs by propidium iodide staining-based flow cytometric analysis (reference value: 1.08%); type: functional
[10] = system: HL-60; assay: Antiproliferative activity against human HL60 cells after 48 hrs by MTT assay; type: functional, cell-based; conditions: HL-60, 48 h; method in brief: as §1
[11] = system: Ramos; assay: Cell cycle arrest in human Ramos cells assessed as accumulation of cells at G0/G1 phase at 5 uM after 48 hrs by propidium iodide staining-based flow cytometric analysis (reference value: 24.65%); type: functional; method in brief: as §2
[12] = system: Ramos; assay: Cell cycle arrest in human Ramos cells assessed as accumulation of cells at S phase at 5 uM after 48 hrs by propidium iodide staining-based flow cytometric analysis (reference value: 71.08%); type: functional; method in brief: as §2
[13] = system: Raji; assay: Antiproliferative activity against human Raji cells at 40 uM after 72 hrs by MTT assay relative to control; type: functional
Method in brief: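 Raji cells were exposed to the compound over a range of concentrations and treatment times, with the MTT-based viability read-out taken up to 72 h. The 40 μM, 72 h point is expressed as viability relative to control.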

[14] = target: Tyrosine-protein kinase BTK (Homo sapiens) (UniProt Q06187); assay: Inhibition of BTK phosphorylation at Tyr223 residue in human Ramos cells at 100 to 9000 nM after 24 hrs by Western blot analysis; type: cell-based
[15] = target: Tyrosine-protein kinase BTK (Homo sapiens) (UniProt Q06187); assay: Inhibition of BTK in human Ramos cells assessed as reduction in PLCgamma-2 phosphorylation at Try1217 residue at 100 to 9000 nM after 24 hrs by Western blot analysis; type: cell-based

Tyrosine-protein kinase BTK (Homo sapiens), sequence (Q06187 whole entry): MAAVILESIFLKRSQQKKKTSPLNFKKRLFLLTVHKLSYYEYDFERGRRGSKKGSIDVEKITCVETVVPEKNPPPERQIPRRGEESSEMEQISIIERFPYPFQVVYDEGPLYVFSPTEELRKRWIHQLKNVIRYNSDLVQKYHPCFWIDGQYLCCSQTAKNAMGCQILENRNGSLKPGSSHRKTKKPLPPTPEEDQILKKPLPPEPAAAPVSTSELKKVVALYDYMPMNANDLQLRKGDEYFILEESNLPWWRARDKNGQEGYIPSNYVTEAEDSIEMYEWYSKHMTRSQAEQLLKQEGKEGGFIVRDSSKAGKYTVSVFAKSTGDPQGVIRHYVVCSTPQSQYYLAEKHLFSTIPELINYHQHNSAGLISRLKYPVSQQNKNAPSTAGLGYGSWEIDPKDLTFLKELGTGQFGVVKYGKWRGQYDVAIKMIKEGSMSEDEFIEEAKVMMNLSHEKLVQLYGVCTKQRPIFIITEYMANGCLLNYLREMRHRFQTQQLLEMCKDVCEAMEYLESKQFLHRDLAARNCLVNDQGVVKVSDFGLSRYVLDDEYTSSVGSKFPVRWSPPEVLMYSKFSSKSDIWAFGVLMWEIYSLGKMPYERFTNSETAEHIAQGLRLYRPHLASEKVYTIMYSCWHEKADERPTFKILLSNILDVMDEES

Structure (SMILES) | Activity [1] | IC50 [2] [µM] | Activity [3] [%] | viability at 5 µM [4] [%] | Activity [5] [%] | Activity [6] [%] | IC50 [7] [µM] | Activity [8] [%] | Activity [9] [%] | IC50 [10] [µM] | Activity [11] [%] | Activity [12] [%] | Activity [13] [%] | inhibition [14] | inhibition [15]
C=CC(=O)N1CCC[C@@H](n2nc(-c3ccc(Oc4ccccc4)cc3)c3c(N)ncnc32)C1 [IBRUTINIB] | Tde | 14.5 | 0.37 | 91.8 | 4.26 | 4.33 | 2.31 | 2.71 | 5.12 | 3.57 | 30.5 | 65.18 | – | – | –
C=CC(=O)Nc1ccc(-c2nc(Cl)cc(Nc3ccc(C(=O)N4CCOCC4)cc3)n2)cc1 | – | 14.7 | – | – | – | – | 7.24 | – | – | 5.94 | – | – | – | – | –
C=CC(=O)Nc1ccc(-c2nc(Cl)cc(Nc3ccc(C(=O)N4CCCC4)cc3)n2)cc1 | – | 19.2 | – | – | – | – | 10.4 | – | – | 15.8 | – | – | – | – | –
C=CC(=O)Nc1ccc(-c2nc(Cl)cc(Nc3ccc(C(=O)N(C)C)cc3)n2)cc1 | – | 42.9 | – | – | – | – | > 50 | – | – | > 50 | – | – | – | – | –
C=CC(=O)Nc1ccc(-c2nc(Cl)cc(Nc3ccc(C(=O)Nc4cc(C)ccc4C)cc3)n2)cc1 | – | 20.9 | – | – | – | – | 16.8 | – | – | 14.9 | – | – | – | – | –
C=CC(=O)Nc1ccc(-c2nc(Cl)cc(Nc3ccc(C(=O)N(CC)CC)cc3)n2)cc1 | – | 12.5 | – | – | – | – | 11.2 | – | – | 9.34 | – | – | – | – | –
C=CC(=O)Nc1ccc(-c2nc(Cl)cc(Nc3ccc(C(=O)Nc4cc(C(F)(F)F)cc(C(F)(F)F)c4)cc3)n2)cc1 | – | 9.36 | – | – | – | – | 6.18 | – | – | 4.79 | – | – | – | – | –
C=CC(=O)Nc1ccc(-c2nc(Cl)cc(Nc3ccc(C(=O)Nc4cccc(C)c4)cc3)n2)cc1 | Tde | 6.98 | 0.23 | 61.3 | 4.21 | 13.91 | 5.39 | 12.7 | 25.8 | 3.66 | 36.27 | 59.51 | 90 | Active | Active

Source: ChEMBL document CHEMBL4368870, “Design, synthesis and biological evaluation of novel 2-phenyl pyrimidine derivatives as potent Bruton's tyrosine kinase (BTK) inhibitors” (Medchemcomm, 2019)
